Assay results taken from ChEMBL document CHEMBL4346672, “Antimicrobial and KPC/AmpC inhibitory activity of functionalized benzosiloxaboroles” (Eur J Med Chem, 2019).
≈ marks a conversion by molar mass, not a printed value. Calls of active or inactive are those of the source. No cut-off for these calls is given here.

What was measured:
[1] = system: Klebsiella pneumoniae; experiment: Antibacterial activity against Klebsiella pneumoniae ATCC 13883 assessed as fold reduction of MIC in presence of efflux pump inhibitor PAbetaN incubated for 18 hrs by broth microdilution method; assay type: functional
How it was run: (§1)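 MICs determined with and without PAβN at 50 mg/L in Mueller-Hinton broth containing 1 mM MgSO₄. 2-fold serial dilutions per CLSI. Fold change taken from the paired MICs after 35 °C, 18 h.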

[2] = system: Staphylococcus aureus; experiment: Antibacterial activity against Staphylococcus aureus ATCC 6538P assessed as diameter of zone inhibition measured after 18 hrs by CLSI disc diffusion method; assay type: functional
How it was run: (§2)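 Disc diffusion on Mueller-Hinton II agar. Compounds dissolved in DMSO. Strains stored at -80 °C and subcultured twice on tryptic soy agar before testing. Inhibition zones read after 35 °C, 18 h.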

[3] = system: Serratia marcescens; experiment: Antibacterial activity against Serratia marcescens ATCC 13880 assessed as fold reduction of MIC in presence of efflux pump inhibitor PAbetaN incubated for 18 hrs by broth microdilution method; assay type: functional; how it was run: as §1
[4] = system: Candida parapsilosis; experiment: Antifungal activity against Candida parapsilosis ATCC 22019 assessed as diameter of zone inhibition incubated for 24 hrs by CLSI disc diffusion method; assay type: functional
How it was run: (§3)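 Yeast disc diffusion on Mueller-Hinton agar supplemented with 2% glucose and 0.5 mg/L methylene blue. Compounds in DMSO. Yeasts subcultured on Sabouraud dextrose agar before testing. Zones read after 35 °C, 24 h.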

[5] = system: Staphylococcus aureus; experiment: Antibacterial activity against Staphylococcus aureus ATCC 6538P measured after 18 hrs by CLSI broth dilution method; assay type: functional
How it was run: (§4)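 Broth MIC in Mueller-Hinton II broth following CLSI, compounds dissolved in DMSO. Strains subcultured twice on tryptic soy agar before testing. Growth read after 35 °C, 18 h.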

[6] = system: Pichia kudriavzevii; experiment: Antifungal activity against Candida krusei ATCC 6258 assessed as diameter of zone inhibition incubated for 24 hrs by CLSI disc diffusion method; assay type: functional; how it was run: as §3
[7] = system: Burkholderia cepacia; experiment: Antibacterial activity against Burkholderia cepacia ATCC 25416 assessed as diameter of zone inhibition measured after 18 hrs by CLSI disc diffusion method; assay type: functional; how it was run: as §2
[8] = system: Escherichia coli; experiment: Antibacterial activity against Escherichia coli ATCC 25922 assessed as diameter of zone inhibition measured after 18 hrs by CLSI disc diffusion method; assay type: functional; how it was run: as §2
[9] = system: Escherichia coli; experiment: Antibacterial activity against Escherichia coli ATCC 25922 assessed as fold reduction of MIC in presence of efflux pump inhibitor PAbetaN incubated for 18 hrs by CLSI broth microdilution method; assay type: functional; how it was run: as §1
[10] = system: Bacillus subtilis; experiment: Antibacterial activity against Bacillus subtilis ATCC 6633 assessed as diameter of zone inhibition measured after 18 hrs by CLSI disc diffusion method; assay type: functional; how it was run: as §2
[11] = system: Pseudomonas aeruginosa; experiment: Antibacterial activity against Pseudomonas aeruginosa ATCC 27853 measured after 18 hrs by CLSI broth dilution method; assay type: functional; conditions: ATCC 27853, 18 h; how it was run: as §4
[12] = system: Acinetobacter baumannii; experiment: Antibacterial activity against Acinetobacter baumannii ATCC 19606 assessed as diameter of zone inhibition measured after 18 hrs by CLSI disc diffusion method; assay type: functional; how it was run: as §2
[13] = system: Pseudomonas aeruginosa; experiment: Antibacterial activity against Pseudomonas aeruginosa ATCC 27853 assessed as diameter of zone inhibition measured after 18 hrs by CLSI disc diffusion method; assay type: functional, organism-based; how it was run: as §2
[14] = system: Acinetobacter baumannii; experiment: Antibacterial activity against Acinetobacter baumannii ATCC 19606 assessed as fold reduction of MIC in presence of efflux pump inhibitor PAbetaN incubated for 18 hrs by broth microdilution method; assay type: functional; how it was run: as §1
[15] = system: Meyerozyma guilliermondii; experiment: Antifungal activity against Candida guilliermondii IBA 155 assessed as diameter of zone inhibition incubated for 24 hrs by CLSI disc diffusion method; assay type: functional; how it was run: as §3
[16] = system: Serratia marcescens; conditions: ATCC 13880
[17] = system: Enterococcus faecalis; experiment: Antibacterial activity against Enterococcus faecalis ATCC 29212 measured after 18 hrs by CLSI broth dilution method; assay type: functional; conditions: ATCC 29212, 18 h; how it was run: as §4
[18] = system: Enterobacter cloacae; experiment: Antibacterial activity against Enterobacter cloacae DSM 6234 assessed as fold reduction of MIC in presence of efflux pump inhibitor PAbetaN incubated for 18 hrs by broth microdilution method; assay type: functional; how it was run: as §1
[19] = system: Candida albicans; experiment: Antifungal activity against Candida albicans ATCC 90028 assessed as diameter of zone inhibition incubated for 24 hrs by CLSI disc diffusion method; assay type: functional; how it was run: as §3
[20] = system: Enterobacter cloacae; experiment: Antibacterial activity against Enterobacter cloacae DSM 6234 assessed as diameter of zone inhibition measured after 18 hrs by CLSI disc diffusion method; assay type: functional; how it was run: as §2
[21] = system: Proteus mirabilis; experiment: Antibacterial activity against Proteus mirabilis ATCC 12453 measured after 18 hrs by CLSI broth dilution method; assay type: functional; conditions: ATCC 12453, 18 h; how it was run: as §4
[22] = system: Pichia kudriavzevii; experiment: Antifungal activity against Candida krusei ATCC 6258 assessed as decrease in fungal cell growth at 0.78 to 12.5 mg/L incubated for 24 hrs by CLSI broth dilution method; assay type: functional; conditions: ATCC 6258, 24 h
How it was run: (§5)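 Yeast broth dilution in RPMI 1640 with 2% glucose, compounds in DMSO. Yeasts pre-grown on Sabouraud dextrose agar. Growth read after 35 °C, 24 h.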

[23] = system: Proteus mirabilis; experiment: Antibacterial activity against Proteus mirabilis ATCC 12453 assessed as fold reduction of MIC in presence of efflux pump inhibitor PAbetaN incubated for 18 hrs by broth microdilution method; assay type: functional; how it was run: as §1
[24] = system: Staphylococcus epidermidis; experiment: Antibacterial activity against Staphylococcus epidermidis ATCC 12228 assessed as diameter of zone inhibition measured after 18 hrs by CLSI disc diffusion method; assay type: functional; how it was run: as §2
[25] = system: Acinetobacter baumannii; experiment: Antibacterial activity against Acinetobacter baumannii ATCC 19606 measured after 18 hrs by CLSI broth dilution method; assay type: functional; conditions: ATCC 19606, 18 h; how it was run: as §4
[26] = system: Saccharomyces cerevisiae; experiment: Antifungal activity against Saccharomyces cerevisiae ATCC 9763 assessed as decrease in fungal cell growth at 0.78 to 12.5 mg/L incubated for 24 hrs by CLSI broth dilution method; assay type: functional; conditions: ATCC 9763, 24 h
How it was run: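 Yeast strain subcultured on Sabouraud dextrose agar for 24–48 h at 30 °C before testing. Compounds dissolved in DMSO.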

[27] = system: Bordetella bronchiseptica; experiment: Antibacterial activity against Bordetella bronchiseptica ATCC 4617 assessed as diameter of zone inhibition measured after 18 hrs by CLSI disc diffusion method; assay type: functional; how it was run: as §2
[28] = system: Candida tropicalis; experiment: Antifungal activity against Candida tropicalis IBA 171 assessed as diameter of zone inhibition incubated for 24 hrs by CLSI disc diffusion method; assay type: functional; how it was run: as §3
[29] = system: Enterococcus faecium; experiment: Antibacterial activity against Enterococcus faecium ATCC 6057 assessed as diameter of zone inhibition measured after 18 hrs by CLSI disc diffusion method; assay type: functional; how it was run: as §2
[30] = system: Klebsiella pneumoniae; experiment: Antibacterial activity against Klebsiella pneumoniae ATCC 13883 measured after 18 hrs by CLSI broth dilution method; assay type: functional; conditions: ATCC 13883, 18 h; how it was run: as §4
[31] = system: Escherichia coli; experiment: Antibacterial activity against Escherichia coli ATCC 25922 measured after 18 hrs by CLSI broth dilution method; assay type: functional; conditions: ATCC 25922, 18 h; how it was run: as §4
[32] = system: Staphylococcus epidermidis; experiment: Antibacterial activity against Staphylococcus epidermidis ATCC 12228 measured after 18 hrs by CLSI broth dilution method; assay type: functional; conditions: ATCC 12228, 18 h; how it was run: as §4
[33] = Dissociation constant, pKa1 of compound in 0.1 M NaOH by potentiometric analysis; assay type: physicochemical
[34] = system: Meyerozyma guilliermondii; experiment: Antifungal activity against Candida guilliermondii IBA 155 assessed as decrease in fungal cell growth at 0.78 to 12.5 mg/L incubated for 24 hrs by CLSI broth dilution method; assay type: functional; conditions: IBA 155, 24 h; how it was run: as §5

Row | MIC [5] | MIC [11] | MIC [17] | SMILES | fold change (FC) [1] | diameter of the inhibition zone (DIZ) [2] | fold change (FC) [3] | diameter of the inhibition zone (DIZ) [4] | diameter of the inhibition zone (DIZ) [6] | diameter of the inhibition zone (DIZ) [7] | diameter of the inhibition zone (DIZ) [8] | fold change (FC) [9] | diameter of the inhibition zone (DIZ) [10] | diameter of the inhibition zone (DIZ) [12] | diameter of the inhibition zone (DIZ) [13] | fold change (FC) [14] | diameter of the inhibition zone (DIZ) [15] | DIZ [16] | fold change (FC) [18] | diameter of the inhibition zone (DIZ) [19] | diameter of the inhibition zone (DIZ) [20] | also measured
1 | 25 mg/L (≈ 112 µM) | > 400 mg/L | 400 mg/L (≈ 1790 µM) | C[Si]1(C)OB(O)c2ccc(C=O)c(F)c21 | 4 | 21 mm | 16 | inactive | inactive | inactive | inactive | 16 | 22 mm | inactive | inactive | 4 | inactive | inactive | 16 | inactive | inactive | MIC [21]: > 400 mg/L; MIC [22]: > 400 mg/L; fold change (FC) [23]: 4; diameter of the inhibition zone (DIZ) [24]: 27 mm; MIC [25]: > 400 mg/L; MIC [26]: > 400 mg/L; diameter of the inhibition zone (DIZ) [27]: inactive; diameter of the inhibition zone (DIZ) [28]: inactive; diameter of the inhibition zone (DIZ) [29]: inactive; MIC [30]: > 400 mg/L; MIC [31]: > 400 mg/L; MIC [32]: 50 mg/L (≈ 223 µM); pKa [33]: 5.4; MIC [34]: > 400 mg/L
2 | 50 mg/L (≈ 208 µM) | > 400 mg/L | 400 mg/L (≈ 1670 µM) | C[Si]1(C)OB(O)c2cc(B(O)O)cc(F)c21 | 8 | 18 mm | 2 | inactive | inactive | inactive | inactive | 8 | 22 mm | inactive | inactive | 4 | inactive | inactive | 32 | inactive | inactive | MIC [21]: > 400 mg/L; MIC [22]: 50 mg/L (≈ 208 µM); fold change (FC) [23]: 4; diameter of the inhibition zone (DIZ) [24]: 29 mm; MIC [25]: > 400 mg/L; MIC [26]: 400 mg/L (≈ 1670 µM); diameter of the inhibition zone (DIZ) [27]: inactive; diameter of the inhibition zone (DIZ) [28]: inactive; diameter of the inhibition zone (DIZ) [29]: 11 mm; MIC [30]: > 400 mg/L; MIC [31]: > 400 mg/L; MIC [32]: 50 mg/L (≈ 208 µM); pKa [33]: 6.6; MIC [34]: 400 mg/L (≈ 1670 µM)
